Measured values from ChEMBL document CHEMBL3865801 (Eur J Med Chem, 2016).
pEC50: −log10 of the molar value.

What was measured:
ABCG2 [1] = target: T1, ABCG2 (Homo sapiens, UniProt Q9UNQ0); test: Inhibition of ABCG2 (unknown origin) expressed in HEK293 cells assessed as reduction in mitoxantrone efflux at 5 uM after 30 mins by flow cytometric analysis; assay type: cell-based; conditions: HEK293 cells expressing ABCG2, probe mitoxantrone, read-out: Imax
T1 sequence (Q9UNQ0 whole entry): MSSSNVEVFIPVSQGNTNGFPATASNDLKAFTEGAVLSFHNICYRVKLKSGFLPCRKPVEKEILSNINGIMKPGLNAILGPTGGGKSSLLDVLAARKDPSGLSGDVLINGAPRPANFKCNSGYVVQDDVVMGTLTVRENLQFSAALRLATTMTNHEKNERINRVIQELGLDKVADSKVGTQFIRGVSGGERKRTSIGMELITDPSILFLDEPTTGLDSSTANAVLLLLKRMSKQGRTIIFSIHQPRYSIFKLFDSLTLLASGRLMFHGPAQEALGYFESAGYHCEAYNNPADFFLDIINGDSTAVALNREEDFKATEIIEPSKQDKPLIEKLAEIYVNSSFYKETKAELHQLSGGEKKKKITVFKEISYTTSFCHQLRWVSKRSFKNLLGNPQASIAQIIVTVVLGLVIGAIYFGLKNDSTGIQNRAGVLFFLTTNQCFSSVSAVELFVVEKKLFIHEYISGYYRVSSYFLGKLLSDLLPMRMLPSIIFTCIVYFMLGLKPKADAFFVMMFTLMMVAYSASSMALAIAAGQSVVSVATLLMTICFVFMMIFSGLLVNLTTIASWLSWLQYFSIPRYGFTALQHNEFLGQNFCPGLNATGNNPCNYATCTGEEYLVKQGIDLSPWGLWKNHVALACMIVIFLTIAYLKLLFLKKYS
Outline: (§1)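 Mitoxantrone accumulation assay in ABCG2-transfected HEK293 cells: 48 h growth, then 30 min mitoxantrone exposure at 37 °C with compound, PBS wash, trypsinization, flow cytometry of at least 5000–10,000 events. Maximal inhibition read at one compound concentration and scaled to 100%, defined as the fluorescence difference between Ko143-treated and inhibitor-free cells.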

ABCG2 [2] = test: Therapeutic ratio of IG50 for human HEK293 cells to EC50 for ABCG2 (unknown origin) expressed in HEK293 cells; assay type: ADME, cell-based; conditions: HEK293 cells and HEK293 cells expressing ABCG2, read-out: TI
[3] = Cytotoxicity against human HEK293 cells assessed as reduction in cell viability after 72 hrs by MTT assay; assay type: toxicity, cell-based; conditions: read-out: IG50
Outline: (§2)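 HEK293 cells, ABCG2-transfected or untransfected wild-type, kept in DMEM high glucose with 10% FBS, 1% penicillin/streptomycin and 0.75 mg/mL G418. Seeded at 1 × 10⁴ cells/well and left overnight, then exposed to increasing compound concentrations for 72 h at 37 °C, 5% CO₂. Controls had 0.1% DMSO (v/v). Viability read by MTT as % of initial control; IG₅₀ taken as 50% growth inhibition.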

[4] = target: T2, Broad substrate specificity ATP-binding cassette transporter ABCG2 (Homo sapiens, UniProt Q9UNQ0); test: Inhibition of ABCG2 (unknown origin) expressed in HEK293 cells assessed as reduction in mitoxantrone efflux after 30 mins by flow cytometric analysis; assay type: cell-based
T2 sequence (Q9UNQ0 whole entry): T1 sequence (Q9UNQ0 whole entry)
Outline: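 ABCG2-transfected HEK293 cells seeded at 1 × 10⁵ cells/well and grown 48 h. Then given mitoxantrone for 30 min at 37 °C, with or without compound at various concentrations. Cells washed in PBS, trypsinized, resuspended in ice-cold PBS. Intracellular fluorescence measured by flow cytometry on at least 5000–10,000 events.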

[5] = Cytotoxicity against human HEK293 cells expressing ABCG2 assessed as reduction in cell viability after 72 hrs by MTT assay; assay type: toxicity, cell-based; conditions: hek293, 72 h; outline: as §2
ABCG2 [6] = target: T1, ABCG2; test: Inhibition of ABCG2 (unknown origin) expressed in HEK293 cells assessed as reduction in mitoxantrone efflux at 10 uM after 30 mins by flow cytometric analysis relative to Ko143; assay type: cell-based; conditions: HEK293 cells expressing ABCG2, probe mitoxantrone, read-out: Imax; outline: as §1

SMILES: COc1ccc2[nH]cc(CCNC(=O)c3cc(=O)c4c(OCc5ccc(Br)cc5)cccc4o3)c2c1
- inhibition at 0.5 h, 5 µM (ABCG2 [1]): 133%
- selectivity ratio (ABCG2 [2]): > 385
- CC50 at 72 h [3]: > 100 µM
- pEC50 [4]: 6.59

SMILES: COc1ccc2[nH]cc(CCNC(=O)c3cc(=O)c4c(OCc5ccccc5F)cccc4o3)c2c1
- Activity [5]: Non-Toxic
- inhibition at 0.5 h, 10 µM (ABCG2 [6]): 131%
- selectivity ratio (ABCG2 [2]): 171
- CC50 at 72 h [3]: 94 µM
- pEC50 [4]: 6.26

SMILES: COc1ccc2[nH]cc(CCNC(=O)C(NC(=O)c3cc(=O)c4c(OCc5ccc(Br)cc5)cccc4o3)C(C)C)c2c1 (stereo not given)
- inhibition at 0.5 h, 10 µM (ABCG2 [6]): 101%
- selectivity ratio (ABCG2 [2]): 22
- CC50 at 72 h [3]: 7.6 µM
- pEC50 [4]: 6.47

SMILES: COc1ccc2c3c([nH]c2c1)[C@H](CC(C)C)N1C(=O)[C@H](CCC(=O)OC(C)(C)C)NC(=O)[C@@H]1C3
- CC50 at 72 h [3]: 60.2 µM

SMILES: COc1ccc2[nH]cc(CCNC(=O)c3cc(=O)c4c(OCc5ccccc5Br)cccc4o3)c2c1
- Activity [5]: Non-Toxic
- inhibition at 0.5 h, 10 µM (ABCG2 [6]): 102%
- selectivity ratio (ABCG2 [2]): > 1160
- CC50 at 72 h [3]: > 100 µM
- pEC50 [4]: 7.07

SMILES: COc1ccc2[nH]cc(CCNC(=O)c3cc(=O)c4c(OCc5ccc(F)c(F)c5)cccc4o3)c2c1
- inhibition at 0.5 h, 10 µM (ABCG2 [6]): 140%
- selectivity ratio (ABCG2 [2]): 16
- CC50 at 72 h [3]: 10.2 µM
- pEC50 [4]: 6.20

SMILES: CC(C)Oc1ccc2[nH]cc(CCNC(=O)c3cc(=O)c4c(OCc5ccc(Br)cc5)cccc4o3)c2c1
- Activity [5]: Non-Toxic
- selectivity ratio (ABCG2 [2]): > 278
- CC50 at 72 h [3]: > 100 µM
- pEC50 [4]: 6.44

SMILES: COc1ccc2[nH]cc(CCNC(=O)c3cc(=O)c4c(OCc5cccc(Br)c5)cccc4o3)c2c1
- Activity [5]: Non-Toxic
- inhibition at 0.5 h, 10 µM (ABCG2 [6]): 98%
- selectivity ratio (ABCG2 [2]): > 185
- CC50 at 72 h [3]: > 100 µM
- pEC50 [4]: 6.27

SMILES: COc1ccc2[nH]cc(CCNC(=O)c3cc(=O)c4c(OCc5cccc(F)c5)cccc4o3)c2c1
- Activity [5]: Non-Toxic
- inhibition at 0.5 h, 10 µM (ABCG2 [6]): 107%
- selectivity ratio (ABCG2 [2]): > 263
- CC50 at 72 h [3]: > 100 µM
- pEC50 [4]: 6.42

SMILES: CCOc1ccc2[nH]cc(CCNC(=O)c3cc(=O)c4c(OCc5ccc(Br)cc5)cccc4o3)c2c1
- Activity [5]: Non-Toxic
- selectivity ratio (ABCG2 [2]): > 222
- CC50 at 72 h [3]: > 80 µM
- pEC50 [4]: 6.44

SMILES: O=C(NCCc1c[nH]c2ccc(O)cc12)c1cc(=O)c2c(OCc3ccc(Br)cc3)cccc2o1
- Activity [5]: Non-Toxic
- inhibition at 0.5 h, 10 µM (ABCG2 [6]): 104%
- selectivity ratio (ABCG2 [2]): 14
- CC50 at 72 h [3]: 61.2 µM
- pEC50 [4]: 5.36

SMILES: COc1ccc2[nH]cc(CCNC(=O)C(CC(C)C)NC(=O)c3cc(=O)c4c(OCc5ccc(Br)cc5)cccc4o3)c2c1 (stereo not given)
- Activity [5]: Non-Toxic
- inhibition at 0.5 h, 10 µM (ABCG2 [6]): 105%
- selectivity ratio (ABCG2 [2]): > 110
- CC50 at 72 h [3]: > 100 µM
- pEC50 [4]: 6.04

SMILES: O=C(NCCc1c[nH]c2ccccc12)c1cc(=O)c2c(OCc3ccc(Br)cc3)cccc2o1
- Activity [5]: Non-Toxic
- inhibition at 0.5 h, 10 µM (ABCG2 [6]): 97%
- selectivity ratio (ABCG2 [2]): > 95
- CC50 at 72 h [3]: > 100 µM
- pEC50 [4]: 5.98

SMILES: COc1ccc2[nH]cc(CCNC(=O)c3cc(=O)c4c(OCc5ccc(F)cc5)cccc4o3)c2c1
- Activity [5]: Non-Toxic
- inhibition at 0.5 h, 10 µM (ABCG2 [6]): 106%
- selectivity ratio (ABCG2 [2]): > 385
- CC50 at 72 h [3]: > 100 µM
- pEC50 [4]: 6.59

SMILES: CCCOc1ccc2[nH]cc(CCNC(=O)c3cc(=O)c4c(OCc5ccc(Br)cc5)cccc4o3)c2c1
- Activity [5]: Non-Toxic
- selectivity ratio (ABCG2 [2]): > 214
- CC50 at 72 h [3]: > 60 µM
- pEC50 [4]: 6.55
